Screening results from PubChem BioAssay.
Sampled rows, rich in hits. Any-hit rate of the full collection: about 4.6%.
OX1R antag-1: antagonists of human orexin 1 receptor (OX1R). O43613. OX1R-expressing cells, FRET antagonist read-out. inhibition, % at 6.6 µM. actives 1.8% (n = 330,000); in the data active means inhibition mostly above about 38%, no sharp cut-off; inactive means mostly below about 40%;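 further: 0% = agonist challenge alone and 100% = reference antagonist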
TAAR1 antagonist: human TAAR1 antagonism; Q96RJ0; CHO RD-HGA16 TAAR1, Fluo-8 calcium fluorescence, antagonist; inhibition, % at 3 µM; actives 1.5% (n = 360,000); AID 624466;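 active means inhibition above a per-plate cutoff, the mean inhibition of test compounds on that plate plus 3 SD, cut at about 49% in these data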;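 further: 0% = DMSO plus EC80 beta-PEA response and 100% = DMSO alone without agonist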
Target sequence (Q96RJ0 whole entry, looked up): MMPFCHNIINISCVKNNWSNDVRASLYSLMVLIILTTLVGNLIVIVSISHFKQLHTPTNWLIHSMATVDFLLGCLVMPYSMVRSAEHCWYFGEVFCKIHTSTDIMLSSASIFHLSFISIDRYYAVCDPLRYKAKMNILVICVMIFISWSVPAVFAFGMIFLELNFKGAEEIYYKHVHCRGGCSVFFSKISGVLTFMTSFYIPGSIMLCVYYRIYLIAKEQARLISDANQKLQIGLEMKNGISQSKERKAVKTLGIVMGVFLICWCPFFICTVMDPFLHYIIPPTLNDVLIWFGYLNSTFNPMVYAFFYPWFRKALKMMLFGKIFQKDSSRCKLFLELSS
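System: CHO RD-HGA16 cells bearing hTAAR1. Reagent: EC80 β-phenethylamine stimulus. Schedule: seeding 17-24 h prior, 75-min 37 °C, 30-min RT dye loading. Signal: Fluo-8 intracellular calcium dye fluorescence, real-time kinetic reads. Read-out: % inhibition from peak post-agonist over basal fluorescence ratio. Benchmarks: vehicle wells and EC80 agonist wells. Replicates: n of 1.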
OX1R antag-2: human HCRTR1 antagonism | O43613 | CHO/OX1R cells, Fluo-8 calcium fluorescence, orexin A | inhibition, % at 5 µM | actives 0.43% (n = 330,000) | AID 434989;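 active means inhibition above its plate's threshold, mean inhibition of all tested compounds on the plate plus 3 SD, cut at about 37% in these data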;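 further: 0% = orexin A challenge wells and 100% = SB-334867-A antagonist wells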
GPR7 antagonist: blocks human GPR7 receptor signaling; P48145; GPR7-expressing cells, fluorescence antagonist assay; inhibition, % at 4.4 µM; actives 1.1% (n = 290,000); AID 1861; in the data active means inhibition above about 16%, passing the limit was not always enough;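 further: cells stimulated with the agonist NPW; 0% = agonist with vehicle and 100% = vehicle without agonist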
Target sequence (P48145 whole entry, looked up): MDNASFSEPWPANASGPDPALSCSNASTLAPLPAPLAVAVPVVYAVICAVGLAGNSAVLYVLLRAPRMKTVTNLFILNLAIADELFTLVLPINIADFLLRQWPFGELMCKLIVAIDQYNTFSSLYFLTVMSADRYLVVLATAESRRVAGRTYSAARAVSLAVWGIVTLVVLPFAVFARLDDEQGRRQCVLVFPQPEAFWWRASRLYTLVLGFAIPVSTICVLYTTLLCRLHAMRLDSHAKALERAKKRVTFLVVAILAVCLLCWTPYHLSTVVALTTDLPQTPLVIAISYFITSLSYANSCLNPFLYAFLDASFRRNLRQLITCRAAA
TAAR1 agonist: agonists of human TAAR1; actives 0.99% (n = 360,000); AID 624467; activation, % at 3 µM; Q96RJ0; CHO RD-HGA16 TAAR1, Fluo-8 calcium fluorescence; vehicle wells 0%, saturating PEA agonist 100%;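 active means activation above the mean activation of all test compounds in the run plus 3 SD, cut at about 38% in these data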
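Test system: RD-HGA16 (CHO) cells co-expressing Gα16 and hTAAR1; dosing: one-point dosing at 3 µM (nominal); timing: 17-24 h seeding, 75 min 37 °C dye, 30 min RT; signal: kinetic Fluo-8 calcium fluorescence; read-out basis: % activation relative to PEA EC100 response; controls: DMSO and PEA EC100; replicates: n 1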
CHO parental Ca: counter-screen: ATP calcium response change in parental CHO cells. actives 0.63% (n = 330,000). AID 463079. parental CHO-K1, ATP-induced calcium, Fluo-8 fluorescence. inhibition, % at 5.6 µM;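 active means inhibition above that plate's mean sample inhibition plus 3 SD, cut at about 26% in these data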;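 further: 0% = ATP-challenged DMSO wells and 100% = DMSO wells without ATP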
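test system = CHO parental line | reagent = ATP stimulus | measured by = intracellular calcium via Fluo-8 no-wash fluorescent dye | control set = ATP and no-ATP DMSO wells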
TAAR1 ag conf: confirmation of human TAAR1 agonists. shares compounds with TAAR1 agonist. CHO RD-HGA16 TAAR1, Fluo-8 calcium fluorescence; scaled: DMSO 0%, maximal phenethylamine 100%. activation, % at 3 µM. actives 82% (n = 2,400). AID 651783;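 active means activation above a cutoff set at the run's mean compound activation plus 3 SD, cut at about 39% in these data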
Ga16 nonsel ag: nonselective agonist in parental cells, TAAR1 agonist counter-screen; shares compounds with TAAR1 agonist; CHO-Ga16 parental, Fluo-8 calcium fluorescence; normalized to maximal ATP response, DMSO zero; activation, % at 3 µM; actives 50% (n = 2,400); AID 651787;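 active means activation above the run cutoff, the mean activation over all tested wells plus 3 SD, cut at about 12% in these data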;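 further: 0% = DMSO wells and 100% = maximal ATP response on the peak over basal ratio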
TAAR1 desensitize: counter-screen for human TAAR1 agonists: agonists that desensitize TAAR1; shares compounds with TAAR1 agonist; CHO RD-HGA16 hTAAR1, Fluo-8 calcium, beta-PEA response inhibition; inhibition, % at 3 µM; actives 46% (n = 2,400); AID 651951;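 active means inhibition above the run cutoff, the mean inhibition of all test compounds plus 3 SD, cut at about 49% in these data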;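 further: beta-PEA stimulus applied at its EC80; loss of beta-PEA calcium signal after compound pretreatment read as receptor desensitization; 0% = DMSO with beta-PEA at EC80 and 100% = DMSO alone without agonist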
Ga16 nonsel ant: nonselective Ga16 antagonism, counter-screen; shares compounds with TAAR1 agonist; CHO-Ga16 ATP-induced calcium, Fluo-8 fluorescence; inhibition, % at 3 µM; actives 39% (n = 2,400); AID 651952;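 active means inhibition above the plate's mean compound inhibition plus 3 SD, computed per plate, cut at about 22% in these data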;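 further: 0% = EC80 ATP with DMSO and 100% = DMSO wells without ATP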
Active calls of the source: *; . = no result given.

SMILES	OX1R antag-1	TAAR1 antagonist	OX1R antag-2	GPR7 antagonist	TAAR1 agonist	CHO parental Ca	TAAR1 ag conf	Ga16 nonsel ag	TAAR1 desensitize	Ga16 nonsel ant
S=C(NCC1CCCO1)N1CCN(Cc2ccccc2)CC1 (configuration not stated)	4	-16	-21	-1	1	3	.	.	.	.
Cc1cccc(C(=O)NC(=S)NNC(=O)COc2ccc(Cl)cc2)c1	.	53*	.	1	99*	.	104*	84*	76*	53*
O=C(Nc1ccc(C2SCCS2)cc1)c1ccccc1	7	46	-12	8	63*	-3	62*	28*	48	36*
O=C(CSc1nc2[nH]ncc2c(=O)[nH]1)NCCc1ccccc1	2	12	12	-1	57*	-8	29	0	13	10
CC(C)CC1=NN2C(=N)/C(=C\c3coc4ccccc4c3=O)C(=O)N=C2S1	.	104*	.	-10	355*	.	149*	131*	82*	80*
COc1ccc(-n2ncc3c2CC(C)(C)CC3NC(=O)c2ccc(OC)o2)cc1 (configuration not stated)	4	-28	-34	2	-3	-17	.	.	.	.
Cc1[nH]c2ccccc2c1CC(=O)Nc1ccc(Nc2ccncc2)cc1	.	-16	.	.	3	.	.	.	.	.
CC(C)(c1ccccc1)c1ccc(OCCCNCCO)cc1	3	0	6	7	53*	8	85*	41*	44	16
COC(=O)c1sccc1S(=O)(=O)Nc1ccc(C(O)(C(F)(F)F)C(F)(F)F)cc1	.	103*	.	.	169*	.	142*	113*	103*	84*
Cc1ccccc1CCNC(=O)Cn1nc(C)c2c(C)n(-c3ccccc3)nc2c1=O	9	-20	-15	-7	50*	-30	53*	6	4	4
O=C(OCC(=O)N1CCN(c2ccccc2)CC1)c1cc(F)c(F)cc1Cl	.	-10	.	.	1	.	.	.	.	.
CCCCNCCCOc1ccc(C)cc1Br	8	0	-17	0	29	-12	.	.	.	.
CCCn1c(NC(=O)c2ccco2)nc2ccccc21	7	6	-21	-4	0	-14	.	.	.	.
CC(=O)N1CCN(c2ccc(N3CCN(Cc4ccccc4)[C@H](C)C3)c(C)c2)[C@@H](C)C1	.	-38	.	.	2	.	.	.	.	.
COc1ccccc1NC(=O)CSc1nnc(-c2ccc(NC(C)=O)cc2)n1C	-2	-10	4	-14	6	6	.	.	.	.
O=C(Cn1cnc([N+](=O)[O-])n1)N/N=C/c1ccccc1O	49	4	-8	7	53*	-11	69*	5	24	-1
Cn1c2ccccc2c(=O)c2c(=O)n(C3CCCCC3)c(-c3ccco3)nc21	14	-3	-16	5	103*	4	87*	62*	33	25*
OC(c1ccccc1)(c1ccccc1)C1CCN(CCCOc2cccc(F)c2)CC1	.	40	.	.	45*	.	16	10	14	16
CCc1nc2c(OCc3ccccc3C)cccn2c1N(C)C(=O)c1ccc(C)cc1	.	-19	.	.	19	.	.	.	.	.
NC(=O)C1CC(=O)N(c2ccc(OCc3c(Cl)cccc3Cl)cc2)C1 (configuration not stated)	32	-4	5	0	44*	1	24	15*	15	20
O=C(COC(=O)CN1C(=O)NC2(CCCC2)C1=O)Nc1ccccc1C(F)(F)F	7	-16	-15	.	3	-3	.	.	.	.
O=C(N[C@H](C(=O)N1CCC[C@H]1C(=O)NCCc1ccccc1Cl)C1CCCCC1)c1ccccc1	.	66*	.	.	64*	.	76*	2	85*	-2
Cc1ccc2c(CN3CCN(c4ccccc4F)CC3)cc(=O)oc2c1	.	-18	.	.	-1	.	.	.	.	.
C=CCn1c(N)c(C(=O)Nc2ccc(C)cc2)sc1=S	17	40	-11	1	62*	-7	-4	-1	1	12
O=C(CSc1nc2ccccc2s1)N1c2ccccc2Sc2ccc(C(F)(F)F)cc21	6	-12	-12	-18	2	-3	.	.	.	.
SMILES	OX1R antag-1	TAAR1 antagonist	OX1R antag-2	GPR7 antagonist	TAAR1 agonist	CHO parental Ca	TAAR1 ag conf	Ga16 nonsel ag	TAAR1 desensitize	Ga16 nonsel ant
O=C(OCCO)c1c(C2=CCCCC2)oc2c1C(OCCO)CCC2 (configuration not stated)	.	-12	.	.	1	.	.	.	.	.
CCN1C(=O)C(=O)N(CC(=O)c2[nH]c(C)c(C(C)=O)c2C)C1=O	13	-10	-12	.	2	-5	.	.	.	.
Cc1ccc(-c2ocnc2C(=O)Nc2ccccc2NC(=O)c2ccccn2)cc1	20	25	-29	-4	-1	-22	.	.	.	.
COC(=O)/C=C1\OCc2c(F)cccc21	.	7	.	.	1	.	.	.	.	.
O=C(O)CN=C(Nc1cc(Cl)cc(Cl)c1)NC(c1ccccc1)c1ccccc1	.	11	.	.	8	.	.	.	.	.
COCCN1Cc2cc(C(=O)OC)c3c(c2C1=O)c1cc(OC)ccc1n3S(=O)(=O)c1ccc(C)cc1	.	-33	.	.	2	.	.	.	.	.
CCCCNc1ccc2c(c1)OC[C@@H](Cc1ccccc1)NS2(=O)=O	.	-5	.	.	3	.	.	.	.	.
CCOC(=O)C1=CCN(S(=O)(=O)c2ccccc2F)C1c1cccc(C)c1 (configuration not stated)	.	1	.	.	-1	.	.	.	.	.
COc1cc(CCc2ccccc2)c(C(=O)O)c(O)c1CC=C(C)C	.	26	.	.	-3	.	.	.	.	.
CC(=O)n1cc([C@H]2C=C(C(=O)Nc3ccccc3)O[C@@H](OCc3ccc(CO)cc3)C2)c2ccccc21	13	.	-3	1	.	-1	.	.	.	.
CC(Nc1ccnc2cc(Cl)ccc12)c1ccc(S(N)(=O)=O)cc1 (configuration not stated)	30	-2	-4	14	53*	2	69*	0	51*	-2
Cc1ccc(C(=O)NNC(=S)NC(=O)c2ccc(Cl)cc2Cl)cc1	1	108*	57*	14	172*	45*	161*	123*	107*	101*
Cc1ccc(Nc2nc(N)nc(CN3CCc4ccccc4C3)n2)cc1	13	5	-37	-1	52*	-36	69*	-1	-2	1
